According to ChEMBL document CHEMBL1122366, “Potential antiatherosclerotic agents. 3. Substituted benzoic and non benzoic acid analogues of cetaben” (1983):
“And” between values parts separate entries of the source, which are not always exact repeats. Identical values can stand only once.

Assays:
[1] = molecular target: T1, Sterol O-acyltransferase 1 (Rattus norvegicus) (UniProt O70536); assay: In vitro inhibition of acyl coenzyme A:cholesterol acyltransferase; set-up: concentration or dose not given beside the values; details: concentration not given here
T1 sequence (whole entry): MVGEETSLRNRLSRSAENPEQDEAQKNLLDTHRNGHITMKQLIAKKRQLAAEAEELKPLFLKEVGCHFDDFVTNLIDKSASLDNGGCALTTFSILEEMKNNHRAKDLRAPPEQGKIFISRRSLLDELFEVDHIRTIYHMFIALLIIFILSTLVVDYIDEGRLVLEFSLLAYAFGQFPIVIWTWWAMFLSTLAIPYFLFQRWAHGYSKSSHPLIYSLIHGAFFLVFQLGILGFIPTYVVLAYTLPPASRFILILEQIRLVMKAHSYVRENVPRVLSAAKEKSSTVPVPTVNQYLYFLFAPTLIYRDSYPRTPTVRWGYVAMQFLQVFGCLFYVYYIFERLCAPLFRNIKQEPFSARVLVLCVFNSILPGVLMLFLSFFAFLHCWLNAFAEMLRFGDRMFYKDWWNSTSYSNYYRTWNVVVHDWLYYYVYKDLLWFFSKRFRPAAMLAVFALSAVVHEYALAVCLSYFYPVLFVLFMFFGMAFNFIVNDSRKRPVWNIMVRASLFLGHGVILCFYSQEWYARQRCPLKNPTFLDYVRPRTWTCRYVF
Summary of the method: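 Enzyme fatty acyl-CoA:cholesterol acyltransferase (ACAT), assayed in vitro at a single drug concentration of 5.2 μg/mL. The value is the mean percent inhibition of enzyme activity.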

Rattus norvegicus [2] = assay: In vivo sterol lowering activity at dose of 0.10 % of the diet; format: functional
Summary of the method: (§1)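 Normal rats were dosed in the diet. Serum sterol and triglyceride levels were measured and expressed as the mean percent of control values. Significance versus control was reported at p < 0.05, 0.01 and 0.001.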

Rattus norvegicus [3] = assay: In vivo triglyceride lowering activity dosed at 0.10 % of the diet.; format: functional; summary of the method: as §1
Rattus norvegicus [4] = assay: In vivo sterol lowering activity when dosed as 0.03 % of the diet; format: functional; summary of the method: as §1

inhibition [1] | SMILES | serum sterol level, percent of control (Rattus norvegicus [2]) [%] | serum triglyceride, percent of control (Rattus norvegicus [3]) [%] | Diet (Rattus norvegicus [3]) [%] | serum sterol level, percent of control (Rattus norvegicus [4]) [%]
< 55% | CCCCCCCCCCCCCCCCNc1ccc(C(=O)N2CCCCC2)cc1 | 83 | <61 | – | –
< 75% | CCCCCCCCCCCCCCCCN(C(=O)C(F)(F)F)c1ccc(C(=O)N2CCCCCC2)cc1 | 95 | <66 | – | –
– | CCCCCCCCCCCCCCCCNc1ccc(C(=O)OCC)c(F)c1 | 90 | <68 | – | –
< 68% | CCCCCCCCCCCCCCCCN(C(=O)C(F)(F)F)c1ccc(C(=O)N2CCCCC2)cc1 | 92 | <68 | – | –
48% | CCCCCCCCCCCCCCCCNc1ccc(C(=O)N(C)C)cc1 | 93 | 89 | – | –
< 23% | CCCCCCCCCCCCCCCCNc1ccc(C(=O)OC)c(F)c1 | 99 | 79 | – | –
< 41% | CCCCCCCCCCCCCCCCNc1csc(C#N)c1 | 92 | 99 | – | –
< 22% | CCCCCCCCCCCCCCCCN(C(C)=O)c1ccc(CO)cc1 | 99 | 105 | – | –
< 77% | CCCCCCCCCCCCCCCCNc1ccc(C(=O)NS(=O)(=O)c2ccc(C)cc2)cc1 | – | – | – | –
4% | CCCCCCCCCCCCCCCCNc1ccc(C(=O)OCC(COC(=O)CCCCCCCCCCCCCCC)OC(=O)CCCCCCCCCCCCCCC)cc1 (configuration not stated) | <80 | 75 | – | –
0% | CCCCCCCCCCCCCCCCNc1ccc(C(=O)OCC(O)COC)cc1 (configuration not stated) | <77 | <65 | – | –
28% | CCCCCCCCCCCCCCCCN(CCCCCCCCCCCCCCCC)c1ccc(CCC(=O)OCC)cc1 | 94 | 84 | – | –
0% | CCCCCCCCCCCCCCCCNc1ccc(/C=N\N=C(\N)NCc2ccccc2)cc1 | 94 | <49 | – | –
10% | CCCCCCCCCCCCCCCCNc1ccc(C(=O)OC/C=C/COC(=O)c2ccc(NCCCCCCCCCCCCCCCC)cc2)cc1 | 91 | – | – | –
0% | CCCCCCCCCCCCCCCCNc1ccc(C(=O)OCC2COC(C)(C)O2)cc1 (configuration not stated) | 86 | <68 | – | –
< 25% | CCCCCCCCCCCCCCCCN(C(=O)C(F)(F)F)c1ccc(C(=O)Nc2ccc(C(=O)OCC)cc2)cc1 | 95 | <69 | – | –
9% | CCCCCCCCCCCCCCCCNc1ccc(C(=O)OCC(O)COCC)cc1 (configuration not stated) | <68 | <47 | – | –
0% | CCCCCCCCCCCCCCCCN(C(C)=O)c1ccc(C(=O)OCC(O)CO)cc1 (configuration not stated) | 106 | 110 | – | –
0% | CCCCCCCCCCCCCCCCNc1ccc(C(=O)OC2CCCCCC2)cc1 | <87 | 84 | – | –
18% | CCCCCCCCCCCCCCCCN(CCCCCCCCCCCCCCCC)c1ccc(CCCC(=O)OCC)cc1 | 103 | 90 | – | –
10% and 16% | CCCCCCCCCCCCCCCCNc1ccc(CO)cc1 | – | – | – | –
– | CCCCCCCCCCCCCCCCNc1ccc(C(=O)Oc2ccc(C(=O)OC(C)(C)C)cc2)cc1 | 103 | <67 | – | –
2% | CCCCCCCCCCCCCCCCNc1ccc(C(=O)OCC(COC(=O)c2ccc(NCCCCCCCCCCCCCCCC)cc2)OC(C)=O)cc1 | 89 | <63 | – | –
< 22% | CCCCCCCCCCCCCCCCNc1ccc(C(=O)Oc2cccnc2)cc1 | 93 | – | 92 | –
< 33% | CCCCCCCCCCCCCCCCNc1ccc(C(C)O)cc1 (configuration not stated) | 93 | 93 | – | –
– | CCCCCCCCCCCCCCCCNc1ccc(C(=O)OCC2COC(c3ccccc3)O2)cc1 (configuration not stated) | 84 | <50 | – | –
0% | CCCCCCCCCCCCCCCCNc1ccc(C(C#N)O[Si](C)(C)C)cc1 (configuration not stated) | 82 | <36 | – | –

inhibition [1] | SMILES | serum sterol level, percent of control (Rattus norvegicus [2]) [%] | serum triglyceride, percent of control (Rattus norvegicus [3]) [%] | Diet (Rattus norvegicus [3]) [%] | serum sterol level, percent of control (Rattus norvegicus [4]) [%]
49% | CCCCCCCCCCCCCCCCNc1ccc(C(=O)O)c(O)c1 | 108 | <57 | – | –
8% and < 30% | CCCCCCCCCCCCCCCCNc1ccc(C#N)cc1 | – | – | – | –
0% | CCCCCCCCCCCCCCCCN(C(=O)C(F)(F)F)c1ccc(C(=O)NO)cc1 | 96 | 91 | – | –
< 49% | CCCCCCCCCCCCCCCCN(C(=O)C(F)(F)F)c1ccc(C(=O)C(C(=O)OCC)C(=O)OC(C)(C)C)cc1 (configuration not stated) | 90 | <64 | – | –
0% | CCCCCCCCCCCCCCCCNc1ccc(C(=O)OCC(O)CO)cc1 (configuration not stated) | – | – | – | –
0% | CCCCCCCCCCCCCCCCNc1ccc(C(=O)OC)c(C)c1 | 99 | <60 | – | –
45% | CCCCCCCCCCCCCCCCNc1ccc(C(=O)NC(C)C(=O)O)cc1 (configuration not stated) | 102 | 132 | – | –
6% | CCCCCCCCCCCCCCCCNc1cc(C(=O)OC)cc(C(=O)OC)c1 | 108 | 86 | – | –
< 72% | CCCCCCCCCCCCCCCCN(CC)c1ccc(C(=O)O)cc1 | – | – | – | –
0% | CCCCCCCCCCCCCCCCN(C)c1ccc(C(=O)OCC(O)CO)cc1 (configuration not stated) | 99 | 93 | – | –
12% | CCCCCCCCCCCCCCCCN(C(C)=O)c1ccc(C(=O)OCC(COC(C)=O)OC(C)=O)cc1 (configuration not stated) | 101 | 111 | – | –
< 50% | CCCCCCCCCCCCCCCCN(C(=O)C(F)(F)F)c1ccc(C(=O)NNC(C)=O)cc1 | <81 | <61 | – | –
– | CCCCCCCCCCCCCCCCNc1ccc(C(=O)OC)cn1 | 114 | – | – | 108
4% | CCCCCCCCCCCCCCCCN(C(C)=O)c1ccc(C(=O)OCC(O)COC(C)=O)cc1 (configuration not stated) | 97 | 113 | – | –
5% | CCCCCCCCCCCCCCCCNc1ccc(C(=O)OCC)cc1F | 105 | 74 | – | –
13% | CCCCCCCCCCCCCCCCNc1ncc(C(=O)OCC)cn1 | – | – | – | –
– | CCCCCCCCCCCCCCCCNc1ccc(CO)cc1.Cl | 99 | 100 | – | –
0% | CCCCCCCCCCCCCCCCNc1ccc(CCCC(=O)OCC)cc1 | 99 | 76 | – | –
27% | CCCCCCCCCCCCCCNc1ccc(C(=O)OCC(O)CO)cc1 (configuration not stated) | <80 | <47 | – | –
< 43% | CCCCCCCCCCCCCCCCNc1ccc(C(=O)CC(=O)OC)cc1 | <84 | <47 | – | –
– | CCCCCCCCCCCCCCCCNc1ccc(C#N)cc1.Cl | 100 | 88 | – | –
34% | CCCCCCCCCCCCCCCCNc1ccc(C(O)C(N)=O)cc1 (configuration not stated) | 94 | 57 | – | –
14% | CCCCCCCCCCCCCCCCN(C(=O)CCCCCCCCCCCCCCC)c1ccc(C(=O)OCC(O)CO)cc1 (configuration not stated) | 99 | 72 | – | –
22% | CCCCCCCCCCCCCCCCNc1ccc(C(=O)OCC(COC(C)=O)OC(C)=O)cc1 (configuration not stated) | <66 | <40 | – | –
< 24% | CCCCCCCCCCCCCCCCNc1csc(C(=O)OCC)c1 | 112 | – | – | –
78% | CCCCCCCCCCCCCCCCNc1ccc(-c2nn[nH]n2)cc1 | 89 | 91 | – | –
13% | CCCCCCCCCCCCCCCCNc1ccc(SCC(=O)OCC)cc1 | 99 | 126 | – | –
